Assay results published in ChEMBL document CHEMBL4251734, “Study on Liposomal Encapsulation of New Bodipy Sensitizers for Photodynamic Therapy” (ACS Med Chem Lett, 2018).
Active and inactive are the calls of the source. The calls are words filed in the database; no cut-off is given here.

Experiments:
SK-OV-3 [1] = test: Photocytotoxicity in human SKOV3 cells assessed as cell death at 0.1 to 1 uM incubated for 6 hrs followed by PDT-1200 light irradiation at 20 J/cm2 measured after 16 hrs by MTT assay; type: functional, cell-based
Method in brief: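 Free photosensitizer, not encapsulated in liposomes, was added to SK-OV-3 cells. The cells were then exposed to light at 20 J cm^-2, a dose chosen from a preliminary light-dose series. A dark plate served as the control. Viability was read by MTT, and IC50 was taken as the PS concentration killing 50% of cells. Each light treatment was done in triplicate.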

SK-OV-3 [2] = test: Photocytotoxicity in human SKOV3 cells assessed as cell death incubated for 6 hrs followed by PDT-1200 light irradiation at 20 J/cm2 measured after 16 hrs using liposome-encapsulated compound by MTT assay; type: functional, cell-based; details: SK-OV-3, light or radiation study
Method in brief: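 Photosensitizer was loaded into egg phosphatidylcholine/DOPE liposomes (mole ratio EPC:DOPE:PS 70:25:5). Loaded PS was quantified by absorbance in DMSO against standard curves. SK-OV-3 cells were treated and irradiated at 20 J cm^-2, with a dark plate as the control. Viability was read by MTT. IC50 was taken as the PS concentration killing 50% of cells. Triplicate.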

[3] = Dark toxicity in human SKOV3 cells assessed as cell death at 0.1 to 1 uM incubated for 6 hrs using liposome-encapsulated compound by MTT assay; type: cell-based; details: sk-ov-3, 6 h
Method in brief: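 Liposomes of egg phosphatidylcholine, DOPE and photosensitizer at mole ratio 70:25:5. The PS content of the liposomes was estimated from absorbance after dissolving them in DMSO, read against standard curves of each pure PS in DMSO. Treated SK-OV-3 plates were kept shielded from all light, including stray light, as the dark control. Viability was read by MTT. Triplicate.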

SMILES	Activity (SK-OV-3 [1])	IC50 (SK-OV-3 [2])	Activity [3]
COc1ccc(/C=C/C2=[N+]3C(=C(c4ccccc4)c4c(C)c(I)c(/C=C/c5ccc(OC)c(OC)c5)n4[B-]3(F)F)C(C)=C2I)cc1OC	inactive	880 nM	Non-Toxic
COc1ccc(/C=C/C2=[N+]3C(=C(c4ccc([N+](=O)[O-])cc4)c4c(C)c(I)c(/C=C/c5ccc(OC)c(OC)c5)n4[B-]3(F)F)C(C)=C2I)cc1OC	inactive	350 nM	Non-Toxic
COc1cc(/C=C/C2=[N+]3C(=C(c4ccc([N+](=O)[O-])cc4)c4c(C)c(I)c(/C=C/c5cc(OC)c(OC)cc5[N+](=O)[O-])n4[B-]3(F)F)C(C)=C2I)c([N+](=O)[O-])cc1OC	inactive	860 nM	Non-Toxic
CC1=C(I)C(/C=C/c2ccccc2OCc2ccccn2)=[N+]2C1=C(c1ccc([N+](=O)[O-])cc1)c1c(C)c(I)c(/C=C/c3ccccc3OCc3ccccn3)n1[B-]2(F)F	inactive	650 nM	Non-Toxic
C=Cc1c(C)c2cc3nc(c(CC(=O)O)c4[nH]c(cc5nc(cc1[nH]2)C(C)=C5CC)c(C)c4C(=O)O)[C@@H](CCC(=O)O)[C@@H]3C [CHLORIN E6]	–	390 nM	–
